Two compounds from ChEMBL document CHEMBL2169747, “Synthesis and biological properties of highly sequence-specific-alkylating N-methylpyrrole-N-methylimidazole polyamide conjugates” (J Med Chem, 2012) can be followed below.

For data set [1], the system named is A549. Put plainly: Antitumor activity against human A549 cells xenografted in BALB/c-nu/nu mouse assessed as effect on tumor growth at 0.50 mg/kg, ip for 14 days. The class given is functional, organism-based. More on the design: dose 0.5 mg/kg. Summed up: (§1)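 Male BALB/c-nu/nu mice, 5 weeks old, 15−22 g. Cells were implanted subcutaneously in the right subaxillary region at 3 × 10^6 cells/mouse: 50 μL for A549, 100 μL for DU145, with HBSS and Matrigel used. Mice were grouped by tumor size. The naked conjugate was given intraperitoneally once on day 0 as 20 μL at 625 μg/mL in 100% DMSO (12.5 μg/mouse). Tumor size and weight were measured every other day for 14 days. n = 7 or 8.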
In general terms: In xenograft studies the graft and the host belong to different species.

The test system of data set [2] is A549. Put plainly: Antitumor activity against human A549 cells xenografted in BALB/c-nu/nu mouse assessed as effect on tumor growth at 1.6 mg/kg, iv administered as liposomal conjugate for 14 days. Format: functional, organism-based. Also noted: dose 1.6 mg/kg. Summed up: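 Male BALB/c-nu/nu mice (5 weeks, 15−22 g) with subcutaneous right-subaxillary A549 or DU145 xenografts (3 × 10^6 cells/mouse), grouped by tumor size. Liposomes were made from a lipid film hydrated in water and bath-sonicated 2 h, giving 330 μg/mL conjugate in 17 mM lipid. A single 125 μL intravenous dose (41 μg/mouse) was given on day 0. Tumor size and weight were read every other day for 14 days. n = 5 or 6.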

For data set [3], the system named is K562. Kind of data set: Cytotoxicity against human K562 cells assessed as cell growth inhibition after 48 hrs by microplate reader analysis. Conditions: K562, 48 h. The class given is functional, cell-based. The method in brief:
(§2)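 Medium was RPMI-1640 for EBC-1, A549 and DU145, and DMEM for PC-3, SK-N-SH and K562. Both media had 10% heat-inactivated FBS plus penicillin/streptomycin; cells were kept at 37 °C, 5% CO2. Cells were seeded at 5000/well and given compound from DMSO stock (final 0.1% DMSO) for 48 h. Viability was read by WST-8 colorimetry, absorbance at 450 and 600 nm, and IC50 determined.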

The test system of data set [4] is A549. Kind of data set: Cytotoxicity against human A549 cells assessed as cell growth inhibition after 48 hrs by microplate reader analysis. The class given is functional, cell-based. Conditions: A549, 48 h. The method in brief:
as §2

The subject of data set [5] is A549. Put plainly: Upregulation of KRTHA4 gene expression in human A549 cells at 34 nM after 12 hrs by microarray analysis relative to control. The class given is functional. The method in brief: (§3)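 4 ×10^5 A549 cells seeded per 60 mm dish and treated 12 h with conjugate (21, 26, 34 or 100 nM) in medium; control medium contained 0.1% DMSO, with conjugates added as 0.1% DMSO solutions. Whole human genome (~25 000 genes) expression profiled by microarray against the DMSO control. A549 culture: RPMI-1640 with 10% heat-inactivated FBS, penicillin/streptomycin, 37 °C, 5% CO2.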

Data set [6] concerns DU-145. Kind of data set: Antiangiogenic activity against human DU145 cells. Format: functional, cell-based.
The test system of data set [7] is DU-145. Put plainly: Cytotoxicity against human DU145 cells assessed as cell growth inhibition after 48 hrs by microplate reader analysis. Format: functional, cell-based. Conditions: DU-145, 48 h. The method in brief:
as §2

Data set [8] concerns A549. Put plainly: Antiangiogenic activity against human A549 cells. The class given is functional, cell-based.
For data set [9], the system named is PC-3. Kind of data set: Cytotoxicity against human PC3 cells assessed as cell growth inhibition after 48 hrs by microplate reader analysis. The class given is functional, cell-based. The note with it: PC-3, 48 h. The method in brief:
as §2

Data set [10] concerns A549. Put plainly: Downregulation of ZNF291 gene expression in human A549 cells at 34 nM after 12 hrs by microarray analysis relative to control. The class given is functional. The method in brief: (§4)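 A549 cells (RPMI-1640, 10% heat-inactivated FBS, penicillin/streptomycin, 37 °C, 5% CO2) seeded at 4 × 10^5 per 60 mm dish. Exposed 12 h to conjugate at 21, 26, 34 or 100 nM in medium with 0.1% DMSO, against 0.1% DMSO control. Whole-genome (~25 000 genes) expression profiled by microarray.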

Data set [11] has as its system A549. Put plainly: Downregulation of ACTG gene expression in human A549 cells at 34 nM after 12 hrs by microarray analysis relative to control. Format: functional. The method in brief:
(§5)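 A549 cells, 4 × 10^5 per 60 mm dish, were exposed to conjugate for 12 h in medium with 0.1% DMSO; vehicle control was 0.1% DMSO. Whole human genome (~25 000 genes) expression was profiled by microarray and expression compared with the control.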

Data set [12] concerns Nucleic Acid. Kind of data set: Induction of calf thymus DNA cleavage at 10 to 25 nM after 12 h by PAGE analysis. The class given is nucleic-acid assay. Conditions: in the assay text read “208-bp PCR fragment DNA” for “calf thymus DNA”. The method in brief:
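5′-Texas Red-labeled 208 bp PCR fragments alkylated in 5.0 mM sodium phosphate (pH 7.0) with 10% DMF, room temperature, 12 h. Quenched with calf thymus DNA and heated 95 °C for 5 min under neutral conditions. Recovered DNA in formamide loading dye, heated 95 °C 20 min, then run on 6% denaturing polyacrylamide gel with 6.0 M urea at 1.5 kV, 40 °C.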

The test system of data set [13] is DU-145. Put plainly: Antitumor activity against human DU145 cells xenografted in BALB/c-nu/nu mouse assessed as effect on tumor growth at 0.50 mg/kg, ip for 14 days. The class given is functional, organism-based. Also noted: dose 0.5 mg/kg. The method in brief: as §1
Data set [14] is described as follows: Cytotoxicity against human EBC1 cells assessed as cell growth inhibition after 48 hrs by microplate reader analysis. The class given is functional, cell-based. The note with it: EBC-1, 48 h. Summed up: as §2
Data set [15] deals with SK-N-SH. Kind of data set: Cytotoxicity against human SK-N-SH cells assessed as cell growth inhibition after 48 hrs by microplate reader analysis. Format: functional, cell-based. The method in brief: as §2
Data set [16] relates to A549. Kind of data set: Upregulation of GLS2 gene expression in human A549 cells at 34 nM after 12 hrs by microarray analysis relative to control. The class given is functional. Summed up:
as §3

Data set [17] has as its system A549. Kind of data set: Downregulation of NP_001027.2 gene expression in human A549 cells at 34 nM after 12 hrs by microarray analysis relative to control. The class given is functional. The method in brief: as §5
The subject of data set [18] is A549. Kind of data set: Upregulation of CDKN1A gene expression in human A549 cells at 26 nM after 12 hrs by microarray analysis relative to control. Format: functional. The method in brief:
as §3

Data set [19] deals with A549. Put plainly: Upregulation of MDM2 gene expression in human A549 cells at 26 nM after 12 hrs by microarray analysis relative to control. The class given is functional. Summed up: as §3
Data set [20] relates to A549. Put plainly: Upregulation of GDF15 gene expression in human A549 cells at 26 nM after 12 hrs by microarray analysis relative to control. The class given is functional. The method in brief:
as §3

The test system of data set [21] is A549. Put plainly: Downregulation of ADH1A gene expression in human A549 cells at 26 nM after 12 hrs by microarray analysis relative to control. Format: functional. The method in brief:
as §5

Data set [22] concerns A549. Put plainly: Upregulation of BBC3 gene expression in human A549 cells at 26 nM after 12 hrs by microarray analysis relative to control. Format: functional. Summed up: as §4
The subject of data set [23] is A549. Kind of data set: Downregulation of TNIK gene expression in human A549 cells at 26 nM after 12 hrs by microarray analysis relative to control. The class given is functional. The method in brief:
as §4

Data set [24] has as its system Mus musculus. Put plainly: Toxicity in BALB/c nu/nu mouse at 0.50 mg/kg, ip for 14 days. The class given is organism-based. Also noted: dose 0.5 mg/kg, route intraperitoneal. Conditions: in vivo, 0.5 mg/kg, 336 h. Summed up:
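Pre-test in male BALB/c-nu/nu mice without xenografts. Naked conjugate was dissolved in 100% DMSO and given ip at 0.50 mg/kg (12.5 μg/mouse). Liposomal conjugate (0.33 mg/mL in 17 mM lipid, hydrated with water and sonicated) was given iv at 1.6 mg/kg (41 μg/mouse), 125 μL single dose.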

The subject of data set [25] is A549. Put plainly: Downregulation of NP_940865.1 gene expression in human A549 cells at 26 nM after 12 hrs by microarray analysis relative to control. The class given is functional. Summed up:
as §4

The structures appear in SMILES notation. Calls of active or inactive are those of the source. The calls are words filed in the database; no cut-off is given here.

For orientation: IC50 means the midpoint of a concentration-inhibition curve. Regarding `CC(=O)Nc1cn(C)c(C(=O)Nc2cn(C)c(C(=O)Nc3cc(C(=O)NCCC(=O)Nc4cc(C(=O)NCCCC(=O)Nc5cn(C)c(C(=O)NCCC(=O)Nc6cn(C)c(C(=O)Nc7ccc8[nH]c(C(=O)N9CC(CCl)c%10c9cc(O)c9ccccc%109)cc8c7)n6)n5)n(C)c4)n(C)c3)n2)n1` (racemic), the outcome in data set [1], in data set [2], in data set [6], in data set [8] and in data set [13] was inactive. The IC50 in [3] is 11.5 nM; in data set [4], 33.9 nM; in [7], 6.31 nM; in data set [9] it was 19.1 nM; in data set [14], 170 nM; in data set [15] it was 40.7 nM. Further, the “fold change (FC)” value in [5] is 6.1; in data set [10], 0.311; in [11] it was 0.307; in [16], 6.7; in [17], 0.313. The outcome in data set [12] was Active.

With `CC(=O)Nc1cn(C)c(C(=O)Nc2cc(C(=O)Nc3cc(C(=O)NCCC(=O)Nc4cc(C(=O)NCCCC(=O)Nc5cc(C(=O)NCCC(=O)Nc6cn(C)c(C(=O)Nc7ccc8[nH]c(C(=O)N9CC(CCl)c%10c9cc(O)c9ccccc%109)cc8c7)n6)n(C)c5)n(C)c4)n(C)c3)n(C)c2)n1` (racemic), the result in data set [1], in data set [2], in data set [6], in data set [8] and in data set [13] was inactive. Also, the IC50 in data set [3] was 9.12 nM; in [4] it was 25.7 nM; in [7] it was 6.03 nM; in [9], 12.6 nM; in data set [14], 60.3 nM; in data set [15] it was 19.1 nM. In addition, the “fold change (FC)” value was 8.2 in data set [18]; 8.1 in data set [19]; 5.5 in [20]; 0.317 in data set [21]; 9.4 in data set [22]; 0.312 in data set [23]. Further, in data set [25], the “fold change (FC)” value is listed as 0.322. Moreover, the outcome in data set [12] was Active. The Activity result in [24] was “Non-toxic”.
